Holding throughout (assay type): functional, cell-based
One assay has as its system SK-OV-3. The assay is described as follows: Cytotoxicity against human ovary adenocarcinoma SKOV3 cells assessed as reduction in optical density by MTT assay. As to conditions: SK-OV-3, Female gonad. A digest of the protocol: (§1)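 Cells were cultured in RPMI-1640 with 10% (v/v) fetal calf serum, 100 µg ml-1 penicillin and 100 µg ml-1 streptomycin at 37 °C in humidified 5% CO2. Compounds were dissolved in DMSO, with final DMSO at 2% (v/v) or lower. MTT staining was used, with three replicate wells per point. IC50 is the concentration giving a 50% drop in optical density versus untreated cells.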
A general note: Tetrazolium dyes change colour on reduction, which living cells bring about.

The next assay relates to KB. Briefly: Cytotoxicity against human epidermoid carcinoma of the nasopharynx KB cells assessed as reduction in optical density by MTT assay. The method in brief: as §1
The test system of another assay is 769-P. Briefly: Cytotoxicity against human renal carcinoma 769-P cells assessed as reduction in optical density by MTT assay. The method in brief:
as §1

A further assay has as its system A-375. Briefly: Cytotoxicity against human malignant melanoma A375 cells assessed as reduction in optical density by MTT assay. A digest of the protocol:
as §1

Another assay deals with BGC-823. Briefly: Cytotoxicity against human gastric carcinoma BGC823 cells assessed as reduction in optical density by MTT assay. A digest of the protocol: as §1

Experimental findings from ChEMBL document CHEMBL2311304, “Design, synthesis and in vitro and in vivo antitumor activities of novel bivalent β-carbolines” (Eur J Med Chem, 2013) are described below.

In general, IC50 refers to the concentration at which inhibition is half-maximal.

Bounds are passed on as bounds.

Regarding `CC(C)c1nccc2c3ccccc3n(CCCCCCCCCCn3c4ccccc4c4ccnc(C(C)C)c43)c12`, the IC50 was over 200 µM in the assay with SK-OV-3; over 200 µM in the assay on KB; 4.6 µM with 769-P; 19.6 µM in the assay on A-375; over 200 µM in the assay with BGC-823.

`Cc1nccc2c3ccccc3n(CCCCCCCn3c4ccccc4c4ccnc(C)c43)c12`: the IC50 in the assay on SK-OV-3 was 96.8 µM; with KB it was over 200 µM; with 769-P, 51.7 µM; with A-375, over 200 µM; with BGC-823 it was over 200 µM.

Turning to `COc1ccc2c3ccnc(C)c3n(CCCCCCCn3c4cc(OC)ccc4c4ccnc(C)c43)c2c1`, the IC50 is 10.2 µM with SK-OV-3; 38.6 µM with KB; 114 µM in the assay with 769-P; 113 µM in the assay on A-375; 104 µM in the assay with BGC-823.

In the case of `CCOC(=O)c1cc2c3ccccc3n(CCCCCCn3c4ccccc4c4cc(C(=O)OCC)nc(-c5cc(OC)c(OC)c(OC)c5)c43)c2c(-c2cc(OC)c(OC)c(OC)c2)n1`, the IC50 with SK-OV-3, with KB, in the assay on 769-P, with A-375 and in the assay on BGC-823 was over 200 µM throughout.

For `c1cncc(-c2nccc3c4ccccc4n(CCCCn4c5ccccc5c5ccnc(-c6cccnc6)c54)c23)c1`, the IC50 is 36.8 µM in the assay with SK-OV-3; over 200 µM in the assay with KB; over 200 µM in the assay with 769-P; 85.3 µM in the assay with A-375; over 200 µM in the assay on BGC-823.

For `CCOC(=O)c1cc2c3ccccc3n(CCCCCn3c4ccccc4c4cc(C(=O)OCC)nc(-c5cccnc5)c43)c2c(-c2cccnc2)n1`, the IC50 is over 200 µM with SK-OV-3; 15.7 µM in the assay with KB; 132 µM in the assay with 769-P; 13 µM in the assay with A-375; 24.1 µM in the assay with BGC-823.

With `Cc1nccc2c3ccccc3n(CCCCCCCCCCn3c4ccccc4c4ccnc(C)c43)c12`, the IC50 in the assay with SK-OV-3 is 8.5 µM; in the assay on KB, over 200 µM; with 769-P it was 16.2 µM; in the assay on A-375 it was over 200 µM; in the assay with BGC-823, over 200 µM.

Turning to `CC(C)c1nccc2c3ccccc3n(CCCCCCn3c4ccccc4c4ccnc(C(C)C)c43)c12`, the IC50 in the assay on SK-OV-3 was 31.8 µM; in the assay with KB, over 200 µM; in the assay on 769-P it was 18.5 µM; with A-375, 53.5 µM; with BGC-823, over 200 µM.

As for `CCOC(=O)c1cc2c3ccccc3n(CCCCCCn3c4ccccc4c4cc(C(=O)OCC)nc(C)c43)c2c(C)n1`, the IC50 with SK-OV-3, with KB, in the assay on 769-P, in the assay on A-375 and in the assay on BGC-823 was over 200 µM each time.

For `COc1cc(-c2nccc3c4ccccc4n(CCCCCCCn4c5ccccc5c5ccnc(-c6cc(OC)c(OC)c(OC)c6)c54)c23)cc(OC)c1OC`, the IC50 in the assay with SK-OV-3 was over 200 µM; in the assay with KB, 7.6 µM; in the assay with 769-P it was 3.3 µM; in the assay with A-375 it was 4 µM; in the assay with BGC-823, over 200 µM.

With `CCCCOc1ccc2c3ccnc(C)c3n(CCCCCCn3c4cc(OCCCC)ccc4c4ccnc(C)c43)c2c1`, the IC50 was over 200 µM in the assay on SK-OV-3; over 200 µM in the assay with KB; 56 µM with 769-P; over 200 µM in the assay on A-375; over 200 µM with BGC-823.

`COc1ccc2c3ccnc(C)c3n(CCCCCCCCn3c4cc(OC)ccc4c4ccnc(C)c43)c2c1`: the IC50 in the assay with SK-OV-3 came to 7.1 µM; in the assay on KB it was 2.8 µM; with 769-P it was 65.6 µM; in the assay on A-375, 6.2 µM; in the assay on BGC-823 it was 75.7 µM.

`Cc1nccc2c3ccccc3n(CCCCCCCCCn3c4ccccc4c4ccnc(C)c43)c12`: the IC50 in the assay with SK-OV-3 is 61.9 µM; in the assay with KB, over 200 µM; in the assay with 769-P, over 200 µM; with A-375, 57.2 µM; in the assay with BGC-823, over 200 µM.

For the compound `Cc1nccc2c3ccccc3n(CCCCCn3c4ccccc4c4ccnc(C)c43)c12`, the IC50 is 18.8 µM in the assay with SK-OV-3; over 200 µM in the assay with KB; over 200 µM in the assay with 769-P; over 200 µM with A-375; over 200 µM in the assay with BGC-823.
